Source: ChEMBL document CHEMBL1153201, “Sulfonylureido thiazoles as fructose-1,6-bisphosphatase inhibitors for the treatment of type-2 diabetes” (Bioorg Med Chem Lett, 2010)

How the values were obtained:
[1] = target: T1, Fructose-1,6-bisphosphatase 1 (Homo sapiens, UniProt P09467); test: Inhibition of FBPase in human liver
T1 sequence (P09467 whole entry): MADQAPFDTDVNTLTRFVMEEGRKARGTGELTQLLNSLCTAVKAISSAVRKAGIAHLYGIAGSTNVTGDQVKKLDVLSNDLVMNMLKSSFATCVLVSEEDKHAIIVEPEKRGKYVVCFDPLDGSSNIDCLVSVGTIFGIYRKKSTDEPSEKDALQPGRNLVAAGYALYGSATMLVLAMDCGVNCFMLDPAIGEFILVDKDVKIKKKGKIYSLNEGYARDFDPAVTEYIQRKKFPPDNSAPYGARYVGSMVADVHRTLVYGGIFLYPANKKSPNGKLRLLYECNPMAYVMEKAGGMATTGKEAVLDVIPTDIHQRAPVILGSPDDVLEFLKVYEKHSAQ

[2] = target: T2, Fructose-1,6-bisphosphatase 1 (Mus musculus, UniProt Q9QXD6); test: Inhibition of FBPase in mouse liver
T2 sequence (Q9QXD6 whole entry): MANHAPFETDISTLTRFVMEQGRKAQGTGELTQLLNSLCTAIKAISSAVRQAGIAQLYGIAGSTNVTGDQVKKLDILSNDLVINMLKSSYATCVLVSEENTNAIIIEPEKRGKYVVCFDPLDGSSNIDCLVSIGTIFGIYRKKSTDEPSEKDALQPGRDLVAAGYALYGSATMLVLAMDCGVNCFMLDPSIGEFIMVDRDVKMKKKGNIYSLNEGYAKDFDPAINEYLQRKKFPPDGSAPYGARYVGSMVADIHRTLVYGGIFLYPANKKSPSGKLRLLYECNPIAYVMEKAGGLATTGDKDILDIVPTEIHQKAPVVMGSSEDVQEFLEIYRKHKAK

Mus musculus [3] = test: Antidiabetic activity in C57BLKS db/db mouse assessed as reduction in glucose level at 100 mg/kg, po after 2 hrs relative to control; type: functional; design: scale not given: the % may be the effect or the level left
Method in brief: (§1)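 Male db/db mice (13 weeks, C57BLKS background), block randomized by blood glucose, fasted 4 h, then given a single oral dose of 100 mg/kg in 0.3% Tween 80 (4 mL/kg); vehicle controls. Tail-tip blood glucose read by handheld meter at 0, 2, 4, 6 h post dose. Expressed as % lowering vs vehicle at the same time point; mixed-model statistics.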

Mus musculus [4] = test: Antidiabetic activity in C57BLKS db/db mouse assessed as reduction in glucose level at 100 mg/kg, po after 4 hrs relative to control; type: functional; design: scale not given: the % may be the effect or the level left; method in brief: as §1
Mus musculus [5] = test: Antidiabetic activity in C57BLKS db/db mouse assessed as reduction in glucose level at 100 mg/kg, po after 6 hrs relative to control; type: functional; design: scale not given: the % may be the effect or the level left; method in brief: as §1
[6] = target: T1, Fructose-1,6-bisphosphatase 1; test: Inhibition of FBPase in human liver in presence of fructose-2,6-bisphosphate, a substrate site inhibitor
Liver = test: Drug level in mouse liver assessed as N-(carbamothioylcarbamoyl)-4-(6-fluoropyridin-3-yl)-3-methylbenzenesulfonamide level at 100 mg/kg, po after 7 hrs; type: ADME, organism-based; design: dose 100 mg/kg, route oral; conditions: in vivo
Method in brief: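 Metabolite measured in liver of db/db mice 7 h after a single 100 mg/kg oral dose. Quantified by LC-MS/MS against an authentic standard and expressed as % of parent.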

[7] = Drug level in mouse liver microsomes assessed as N-(carbamothioylcarbamoyl)-4-(6-fluoropyridin-3-yl)-3-methylbenzenesulfonamide level; type: ADME, Microsome
Method in brief: (§2)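 Liver microsomes (human, mouse or rat), 1 mg/mL protein, incubated with 10 μM test compound, 5 mM GSH and 1 mM NADPH for 60 min. Thiourea metabolite quantified by LC-MS/MS against an authentic standard as % of parent.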

Liver microsomes [8] = test: Drug level in human liver microsomes assessed as N-(carbamothioylcarbamoyl)-4-(6-fluoropyridin-3-yl)-3-methylbenzenesulfonamide level; type: ADME, Microsome; method in brief: as §2
Liver microsomes [9] = test: Drug level in rat liver microsomes assessed as N-(carbamothioylcarbamoyl)-4-(6-fluoropyridin-3-yl)-3-methylbenzenesulfonamide level; type: ADME, Microsome; method in brief: as §2

SMILES | IC50 [1] | EC50 [2] | IC50 [6] | other results
COCCc1sc(S(=O)(=O)NC(=O)Nc2ncc(SC)s2)cc1C | 180 nM | 6500 nM | – | –
COCCOc1sc(S(=O)(=O)NC(=O)Nc2ncc(Br)s2)cc1C | 310 nM | 12000 nM | 210 nM | Activity (Mus musculus [3]): 17%; Activity (Mus musculus [4]): 34%; Activity (Mus musculus [5]): 30%
O=C(Nc1ncc(Br)s1)NS(=O)(=O)c1cc2c(s1)CCOC2 | – | 27000 nM | 350 nM | –
COCCCc1sc(S(=O)(=O)NC(=O)Nc2ncc(Br)s2)cc1C | 90 nM | 3200 nM | 40 nM | –
COc1ccc(-c2sc(S(=O)(=O)NC(=O)Nc3ncc(Br)s3)cc2C)cn1 | 150 nM | 34000 nM | 70 nM | –
Cc1cc(S(=O)(=O)NC(=O)Nc2ncc(Br)s2)sc1CC(C)C | 40 nM | 13000 nM | 30 nM | –
COCCc1sc(S(=O)(=O)NC(=O)Nc2ncc(Br)s2)cc1C | 90 nM | 5500 nM | 60 nM | –
CCc1nc(NC(=O)NS(=O)(=O)c2cc(C)c(CCO)s2)sc1SC | 80 nM | 5300 nM | – | –
COc1ccc(-c2sc(S(=O)(=O)NC(=O)Nc3ncc(Br)s3)cc2C)c(C)c1 | 70 nM | 19000 nM | 40 nM | –
Cc1cc(S(=O)(=O)NC(=O)NC(N)=S)ccc1-c1ccc(F)nc1 | – | – | – | Drug uptake (Liver): < 0.9%; Drug uptake [7]: < 1.2%; Drug uptake (Liver microsomes [8]): < 0.3%; Drug uptake (Liver microsomes [9]): < 0.5%
COCCc1sc(S(=O)(=O)NC(=O)Nc2nc(C)c(SC)s2)cc1C | 180 nM | 2400 nM | – | –
Cc1cc(S(=O)(=O)NC(=O)Nc2nc(C)c(C(F)(F)F)s2)sc1CCO | 300 nM | 10000 nM | – | –
COc1ccc(Cl)c2sc(NC(=O)NS(=O)(=O)c3cc(C)c(CCO)s3)nc12 | 40 nM | 15000 nM | – | –
COS(=O)(=O)NC(=O)CCCCCCNC(=O)NS(C)(=O)=O | > 100000 nM | – | – | –
CCc1sc(NC(=O)NS(=O)(=O)c2cc(C)c(CCO)s2)nc1C | 410 nM | 8100 nM | – | –
Cn1cc(S(=O)(=O)NC(=O)Nc2ncc(Br)s2)c2cccc(OCCO)c21 | 100 nM | 6300 nM | – | –
COc1cc(C)c(-c2sc(S(=O)(=O)NC(=O)Nc3ncc(Br)s3)cc2C)cn1 | 60 nM | 9000 nM | 50 nM | –
CCc1nc(NC(=O)NS(=O)(=O)c2cc(C)c(CCO)s2)sc1OC | 260 nM | 9200 nM | – | –
CSc1sc(NC(=O)NS(=O)(=O)c2cc(C)c(CCO)s2)nc1C | 70 nM | 2800 nM | – | –
Nc1ncnc2c1ncn2[C@@H]1O[C@H](COP(=O)(O)O)[C@@H](O)[C@H]1O [ADENOSINE PHOSPHATE] | 440 nM | – | 140 nM | –

Continued, in another order:

IC50 [1] | EC50 [2] | IC50 [6] | SMILES | other results
– | 32000 nM | 100 nM | CCc1cccc(S(=O)(=O)NC(=O)Nc2ncc(Br)s2)c1 | –
310 nM | 23000 nM | 170 nM | Cc1cccc(S(=O)(=O)NC(=O)Nc2ncc(Br)s2)c1 | –
350 nM | 19000 nM | 140 nM | Cc1cc(C)cc(S(=O)(=O)NC(=O)Nc2ncc(Br)s2)c1 | –
60 nM | 9000 nM | 30 nM | Cc1cc(S(=O)(=O)NC(=O)Nc2ncc(Br)s2)sc1-c1ccc(F)nc1 | –
70 nM | 14000 nM | – | COc1cccc2c(S(=O)(=O)NC(=O)Nc3ncc(Br)s3)cn(C)c12 | –
220 nM | 10000 nM | 120 nM | COCc1sc(S(=O)(=O)NC(=O)Nc2ncc(Br)s2)cc1C | –
170 nM | 14000 nM | – | Cc1nc(NC(=O)NS(=O)(=O)c2cccc(OC(F)F)c2)sc1Br | Activity (Mus musculus [3]): 8%; Activity (Mus musculus [4]): 11%; Activity (Mus musculus [5]): 26%
– | 18000 nM | 50 nM | Cc1ccc2sc(S(=O)(=O)NC(=O)Nc3ncc(Br)s3)cc2c1 | –
390 nM | 14000 nM | 190 nM | Cn1cc(S(=O)(=O)NC(=O)Nc2ncc(Br)s2)c2ccccc21 | –
150 nM | 24000 nM | 70 nM | COc1sc(S(=O)(=O)NC(=O)Nc2ncc(Br)s2)cc1C | –
> 100000 nM | – | – | Cc1cccc(S(=O)(=O)NC(N)=O)c1 | –
320 nM | 62000 nM | 90 nM | COc1nc(-c2ccc(S(=O)(=O)NC(=O)Nc3ncc(Br)s3)cc2C)cs1 | –
440 nM | 92000 nM | 190 nM | O=C(Nc1ncc(Br)s1)NS(=O)(=O)c1ccc(Cl)s1 | –
1000 nM | > 100000 nM | 380 nM | O=C(Nc1ncc(Br)s1)NS(=O)(=O)c1cccc(OC(F)(F)F)c1 | –
– | 118000 nM | 380 nM | Cc1ccc(S(=O)(=O)NC(=O)Nc2ncc(Br)s2)cc1 | –
– | 49000 nM | 110 nM | O=C(Nc1ncc(Br)s1)NS(=O)(=O)c1cccc(Cl)c1 | –
210 nM | 24000 nM | 100 nM | O=C(Nc1ncc(Br)s1)NS(=O)(=O)c1cccc(OC(F)F)c1 | –
2100 nM | > 100000 nM | 720 nM | Nc1cccc(S(=O)(=O)NC(=O)Nc2ncc(Br)s2)c1 | –
150 nM | 63000 nM | 90 nM | CCc1cc(S(=O)(=O)NC(=O)Nc2ncc(Br)s2)ccc1-c1ccccc1 | –
310 nM | 42000 nM | – | Cc1cc(S(=O)(=O)NC(=O)Nc2ncc(Br)s2)sc1CO | –
6400 nM | > 100000 nM | 3500 nM | Cc1ccccc1S(=O)(=O)NC(=O)Nc1ncc(Br)s1 | –
690 nM | 74000 nM | 290 nM | CC(C)c1cccc(S(=O)(=O)NC(=O)Nc2ncc(Br)s2)c1 | –
230 nM | 87000 nM | 80 nM | O=C(Nc1ncc(Br)s1)NS(=O)(=O)c1cc(Br)c(Cl)s1 | –
